Measurements from ChEMBL document CHEMBL3351782, “Synthesis and biological evaluation of glaucocalyxin A derivatives as potential anticancer agents” (Eur J Med Chem, 2014).
pIC50: −log10 of the molar value.

What was measured:
[1] = system: KB; test: Induction of apoptosis in human KB cells assessed as early apoptotic cells level at 10 uM after 48 hrs by Annexin V and propidium iodide staining based flow cytometry (reference value: 7.08%); format: functional
Procedure, shortened: (§1)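 KB cells were plated in 6-well plates at 2.5 × 10^5 cells/mL and treated for 48 h. Adherent and floating cells were pooled, washed twice in PBS and stained with Annexin V and PI in binding buffer for 20 min at room temperature. Samples were read immediately on a FACSCalibur; untreated cells served as control. Values are means ± SE of at least three independent experiments.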

[2] = Antiproliferative activity against human HL7702 cells after 48 hrs by MTT assay; format: cell-based; details: L02, 48 h
Procedure, shortened: (§2)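 Cells were seeded at 3 × 10^3 per well and exposed 24 h later, while growing exponentially, to compounds at final concentrations of 1.25 to 40 for 48 h. MTT (5 mg/mL in PBS) was then added for 6 h. The medium was aspirated, the formazan dissolved in DMSO and absorbance read at 570 nm. Survival is relative to untreated cells; IC50 comes from triplicate wells in at least three independent experiments.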

[3] = system: KB; test: Induction of apoptosis in human KB cells assessed as early apoptotic cells level at 5 uM after 48 hrs by Annexin V and propidium iodide staining based flow cytometry (reference value: 7.08%); format: functional; procedure, shortened: as §1
[4] = system: B16; test: Antiproliferative activity against mouse B16 cells after 48 hrs by MTT assay; format: functional, cell-based; details: B16, 48 h; procedure, shortened: as §2
[5] = Antiproliferative activity against human SGC7901 cells after 48 hrs by MTT assay; format: functional, cell-based; details: SGC-7901, 48 h; procedure, shortened: as §2
[6] = system: KB; test: Induction of apoptosis in human KB cells assessed as late apoptotic cells level at 5 uM after 48 hrs by Annexin V and propidium iodide staining based flow cytometry (reference value: 2.26%); format: functional; procedure, shortened: as §1
[7] = system: KB; test: Induction of apoptosis in human KB cells assessed as viable cells level at 10 uM after 48 hrs by Annexin V and propidium iodide staining based flow cytometry (reference value: 87.4%); format: functional; procedure, shortened: as §1
[8] = system: KB; test: Retention time of the compound in human KB cells lysates treated with 500 uM in presence of 10 mM cysteine by LC-HRMS method
[9] = system: KB; test: Induction of apoptosis in human KB cells assessed as viable cells level at 5 uM after 48 hrs by Annexin V and propidium iodide staining based flow cytometry (reference value: 87.4%); format: functional; procedure, shortened: as §1
[10] = Stability in 80% rat plasma assessed as parent compound remaining at 1 uM at 37 degC after 24 hrs by HPLC method; format: ADME, cell-free; details: read-out: Stability
Procedure, shortened: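 Thawed rat plasma was diluted to 80% v/v with 0.1 M PBS, pH 7.4. Compound was spiked from DMSO stock (1% v/v DMSO final) and held at 37 °C. Aliquots were quenched with two volumes of acetonitrile and centrifuged at 4 °C, 10,000 g, 10 min. Supernatants were run on HPLC with external standard; the result is percent parent remaining at 24 h, mean ± SD, n = 3.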

[11] = system: KB; test: Induction of apoptosis in human KB cells after 48 hrs by Annexin V and propidium iodide staining based flow cytometry; format: functional, cell-based; procedure, shortened: as §1
[12] = system: KB; test: Prodrug conversion in human KB cells lysates assessed as formation of cysteine conjugates at 500 uM in presence of 10 mM cysteine by LC-HRMS method; format: ADME, cell-based, Lysate
Procedure, shortened: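 KB cells (5 × 10^6) were lysed by freeze/thaw. DMSO stock prepared just before use was added to lysate already containing cysteine, with DMSO matched in controls, and incubated at 37 °C. Aliquots taken at 30 min and 1 h were mixed with two volumes of acetonitrile and centrifuged (4 °C, 10,000 g, 10 min). They were analysed by LC-HRMS in positive mode using a water + 0.1% formic acid/methanol gradient.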

[13] = system: KB; test: Induction of apoptosis in human KB cells assessed as viable cells level at 20 uM after 48 hrs by Annexin V and propidium iodide staining based flow cytometry (reference value: 87.4%); format: functional; procedure, shortened: as §1
[14] = system: KB; test: Induction of apoptosis in human KB cells assessed as late apoptotic cells level at 20 uM after 48 hrs by Annexin V and propidium iodide staining based flow cytometry (reference value: 2.26%); format: functional; procedure, shortened: as §1
[15] = system: KB; test: Induction of apoptosis in human KB cells assessed as late apoptotic cells level at 10 uM after 48 hrs by Annexin V and propidium iodide staining based flow cytometry (reference value: 2.26%); format: functional; procedure, shortened: as §1
[16] = system: KB; test: Induction of apoptosis in human KB cells assessed as early apoptotic cells level at 20 uM after 48 hrs by Annexin V and propidium iodide staining based flow cytometry (reference value: 7.08%); format: functional; procedure, shortened: as §1
[17] = system: KB; test: Antiproliferative activity against human KB cells after 48 hrs by MTT assay; format: functional, cell-based; procedure, shortened: as §2
[18] = system: KB; test: Induction of apoptosis in human KB cells assessed as necrotic cells level at 20 uM after 48 hrs by Annexin V and propidium iodide staining based flow cytometry (reference value: 3.23%); format: functional; procedure, shortened: as §1
[19] = Antiproliferative activity against human SMMC7721 cells after 48 hrs by MTT assay; format: functional, cell-based; details: SMMC-7721, 48 h; procedure, shortened: as §2
[20] = system: KB; test: Induction of apoptosis in human KB cells assessed as necrotic cells level at 10 uM after 48 hrs by Annexin V and propidium iodide staining based flow cytometry (reference value: 3.23%); format: functional; procedure, shortened: as §1
[21] = Chemical stability in 10 mM pH 7.4 PBS buffer assessed as parent compound remaining at 1 uM at 37 degC after 24 hrs by HPLC method; format: physicochemical; details: read-out: Stability
Procedure, shortened: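 DMSO stock was diluted into pre-warmed 10 mM PBS, pH 7.4, with 1% v/v DMSO final, and incubated at 37 °C. Aliquots were taken at set times and injected directly onto reversed-phase HPLC (ODS column, water + 0.1% TFA eluent, external standard). The result is percent parent remaining after 24 h, mean ± SD, n = 3.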

[22] = Antiproliferative activity against human HL60 cells after 48 hrs by MTT assay; format: functional, cell-based; details: HL-60, 48 h; procedure, shortened: as §2
[23] = system: A549; test: Antiproliferative activity against human A549 cells after 48 hrs by MTT assay; format: functional, cell-based; details: A549, 48 h; procedure, shortened: as §2
[24] = system: KB; test: Induction of apoptosis in human KB cells assessed as necrotic cells level at 5 uM after 48 hrs by Annexin V and propidium iodide staining based flow cytometry (reference value: 3.23%); format: functional; procedure, shortened: as §1

**Q.** What does the source list for C=C1C(=O)[C@@]23[C@H](O)C[C@@H]4C(C)(C)C(=O)CC[C@@]4(C)[C@@H]2CC[C@@H]1[C@H]3O [GLAUCOCALYXIN A]?
**A.** Activity [1]: 14.3%; pIC50 [2]: 5.06; Activity [3]: 10.7%; pIC50 [4]: 5.32; pIC50 [5]: 4.93; Activity [6]: 3.69%; Activity [7]: 76.1%; Retention_time [8]: 5.75 min; Activity [9]: 80.6%; remaining at 24 h, 1 µM [10]: 24.2%; Activity [11]: Dose-dependent effect; Retention_time [12]: 2.42 min; Activity [13]: 43.9%; Activity [14]: 19%; Activity [15]: 6.89%; Activity [16]: 33.4%; pIC50 [17]: 5.19; Activity [18]: 3.59%; pIC50 [19]: 5.09; Activity [20]: 2.69%; remaining at 24 h, 1 µM [21]: 109%; pIC50 [22]: 5.26; pIC50 [23]: 5.12; Activity [24]: 4.95%
